Compounds with a hit are over-represented: about 2.6% of the library has one in this group of screens.
PRMT1 inh: blocks human protein arginine methyltransferase 1 | Q99873 | recombinant PRMT1, activity-based probe fluorescence polarization | inhibition, % at 2.79 µM | actives 1.3% (n = 370,000) | AID 652257;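 active = inhibition above about 21% made by adding two undisclosed values, limit read from the data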
Target sequence (Q99873 whole entry, looked up): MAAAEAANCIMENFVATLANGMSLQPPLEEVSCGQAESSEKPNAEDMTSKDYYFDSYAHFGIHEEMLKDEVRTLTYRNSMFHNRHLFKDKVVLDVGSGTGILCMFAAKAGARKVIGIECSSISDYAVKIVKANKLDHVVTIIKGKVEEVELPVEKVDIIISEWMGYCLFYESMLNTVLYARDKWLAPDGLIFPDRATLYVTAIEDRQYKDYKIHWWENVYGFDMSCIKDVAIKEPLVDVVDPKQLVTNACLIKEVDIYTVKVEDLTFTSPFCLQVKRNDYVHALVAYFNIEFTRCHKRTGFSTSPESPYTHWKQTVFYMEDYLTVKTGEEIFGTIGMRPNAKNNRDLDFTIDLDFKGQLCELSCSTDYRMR
TDP2 absorb: TDP2 (human) inhibition, absorbance primary screen; actives 0.34% (n = 370,000); inhibition, % at 12.8 µM; AID 720702; recombinant TDP2, T5PNP hydrolysis, p-nitrophenol absorbance 415 nm;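 active = inhibition above the mean of all tested compounds plus 3 SD, set per campaign, cut at about 25% in these data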;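 note: 0% = DMSO with enzyme and 100% = buffer with substrate but no TDP2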
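Assay system: Recombinant human TDP2 | Quantity: 120 nM TDP2 per well | Incubation: 2 h at 37 °C | Signal: Epi absorbance | Evaluation: Percent inhibition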
PAD4 inh: inhibitors of human PAD4; Q9UM07; recombinant PAD4, RCA probe fluorescence polarization; inhibition, % at 6.36 µM; actives 0.41% (n = 330,000); AID 485272;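 active = percent inhibition above a cutoff equal to the mean of all tested compounds plus 3 SD, cut at about 15% in these data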;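 note: 0% = PAD4 with RCA probe and DMSO and 100% = probe without PAD4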
GSTO1 inh: blocks human GSTO1 in RBBP9 counter-screen | P78417 | recombinant GSTO1, activity-based probe fluorescence polarization | inhibition, % at 5.96 µM | actives 1.1% (n = 300,000) | AID 1974;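 active = inhibition above the campaign mean inhibition plus 3 SD, cut at about 35% in these data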;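 note: 0% = GSTO1-1 with DMSO and 100% = wells lacking GSTO1-1 enzyme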
Target sequence (P78417 whole entry, looked up): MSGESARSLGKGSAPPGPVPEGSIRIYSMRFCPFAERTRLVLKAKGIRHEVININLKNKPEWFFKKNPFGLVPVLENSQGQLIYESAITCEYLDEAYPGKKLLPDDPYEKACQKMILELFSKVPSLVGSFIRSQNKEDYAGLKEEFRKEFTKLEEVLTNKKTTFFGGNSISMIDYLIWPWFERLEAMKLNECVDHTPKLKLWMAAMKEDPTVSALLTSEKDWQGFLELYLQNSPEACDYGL
Apaf-1 inh: blocks human Apaf-1 apoptosome activity; O14727; reconstituted apoptosome caspase-3 activity, DEVD-Rh110 fluorescence; inhibition, % at 20 µM; actives 0.71% (n = 330,000); active = inhibition of at least 40% at 20 µM;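 note: plate controls were DMSO wells for no effect and DEVD-CHO caspase inhibitor wells for full effect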
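Material: reconstituted apoptosome with Apaf-1, cytochrome c, caspase-9, procaspase-3, dATP; medium: pH 7.5 Hepes buffer with CHAPS, BSA, DTT; also added: cytochrome c and DEVD-Rh110 substrate; timing: 30 min plus 50 min, RT; signal: Rh110 fluorescence intensity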
PRMT1 inh conf: PRMT1 (human) inhibition, FP confirmation; shares compounds with PRMT1 inh; recombinant His-PRMT1, activity-based probe fluorescence polarization; inhibition, % at 2.79 µM; actives 42% (n = 3,300);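 active = mean inhibition across replicates above the hit cutoff derived for the earlier primary screen, cut at about 22% in these data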
Starred values were filed as active, the others as inactive; x = no result given.

SMILES	PRMT1 inh	TDP2 absorb	PAD4 inh	GSTO1 inh	Apaf-1 inh	PRMT1 inh conf
O=C(OC12CCCN(C1)/C(=C/c1ccncc1)C2)c1ccccc1 (centres undefined)	-0.8	5.8	x	x	x	x
O=c1cc(CSc2nnc(Nc3ccccc3F)s2)nc2sccn12	-3.7	5.7	-2.0	6.8	2.0	x
CC(=O)Nc1ccc(SCC(=O)Nc2ccc(Cl)cn2)cc1	28.5*	-5.2	5.5	6.6	-23.8	37.1*
N#Cc1ccccc1NCCCN1CCC(C(O)(c2ccccc2)c2ccccc2)CC1	-5.2	-8.1	x	x	x	x
O=C(O)Cn1cc(C(=S)N2CCCCC2)c2ccccc21	24.9*	5.1	-1.5	3.9	6.5	5.3
COc1ccc(N2C(=O)CS(=O)C(c3ccccc3)C2=O)cc1 (centres undefined)	95.0*	0.6	-3.1	11.2	13.8	97.2*
CC(=O)N/C(N)=N/c1nc(=O)c2ccccc2s1	2.7	0.2	6.0	1.6	-5.0	x
O=C1C=C(c2c(O)ccc3ccccc23)c2ccccc2C1=O	40.9*	18.8	x	x	x	39.7*
COC(Cc1ccccc1N1CCCC1=O)OC	-1.8	5.5	2.0	5.5	20.2	x
O=C(N[C@@H]1CCCc2c1cnn2-c1ccc(F)cc1F)c1ccccn1	-3.9	7.0	x	x	x	x
O=S1(=O)c2ccc(Br)cc2OC[C@H](Cc2ccccc2)N1Cc1cn(Cc2ccc(Br)cc2)nn1	1.6	-9.9	x	x	x	x
O=C(OCC(=O)N1N=C(c2ccc(Cl)cc2)CC1c1ccco1)c1cncc(Br)c1 (centres undefined)	33.6*	4.0	-1.5	x	10.5	5.4
O=C(O)/C(=C/c1ccc(Cl)c([N+](=O)[O-])c1)c1ccc(S(=O)(=O)N2CCCCC2)s1	38.7*	-6.9	x	x	x	8.6
Cc1ccccc1CS(=O)(=O)c1nnc([C@H](CC(C)C)NC(=O)OC(C)(C)C)o1	26.8*	5.4	-3.0	-2.2	-0.2	15.0
O=C(CSc1oc(-c2ccco2)nc1S(=O)(=O)c1ccc(F)cc1)NCC1CCCO1 (centres undefined)	45.5*	-2.1	-4.2	-3.1	5.4	6.7
COCCCNC(=O)Cn1nc(Cc2ccncc2)c2ccccc2c1=O	-0.7	11.7	x	x	x	x
CCC[C@H]1[C@@H](NC(=O)c2cccc(C)c2)CC[C@@]23CCCN2C(=O)CCC[C@@H]13	2.1	-0.2	x	x	x	x
O=C(NCC1CCN(C(=O)C(=O)c2cccs2)CC1)c1ccc2c(c1)CCO2	3.5	11.1	x	x	x	x
Cc1ccc2nc(-c3ccc(NC(=O)CSc4nnc(Cc5cccs5)n4C)cc3)sc2c1	-0.6	-2.4	x	x	x	x
O=C(N/N=C/c1c(O)n(Cc2ccco2)c(=O)[nH]c1=O)c1ccccc1	33.2*	-8.8	-0.4	1.7	3.8	-0.2
O=c1[nH]c(S)c(/C=C2\C=Nc3ccccc32)s1	47.8*	3.9	-4.3	7.5	11.8	31.4*
COc1ccc(Br)cc1CN(C)C(=O)Cc1ccc(OC)c(S(=O)(=O)N2CCOCC2)c1	8.6	-4.5	-1.4	x	-3.2	x
Cn1nnnc1SCC1=C(C(=O)O)N2C(=O)C(NC(=O)C3CC3c3ccccc3)C2SC1 (centres undefined)	27.9*	15.5	-0.4	5.2	-0.1	13.0
Cc1ccc(-c2cccc(NC(=O)C3C(C(=O)O)[C@@H]4C=C[C@H]3C4)c2)o1 (some centres undefined)	64.8*	10.2	-6.5	0.8	-0.9	10.5
CCOC(=O)C1CCCN(C(=O)c2ccc(CS(=O)(=O)c3ccc(C)cc3)o2)C1 (centres undefined)	x	x	0.1	4.8	1.0	x
SMILES	PRMT1 inh	TDP2 absorb	PAD4 inh	GSTO1 inh	Apaf-1 inh	PRMT1 inh conf
CC(C)(C)OC(=O)NCCCCCc1nnc(SCc2ccccc2)o1	81.3*	17.9	-2.8	-1.1	7.3	0.3
CC(=O)N1CC=C2C(C#N)=C(N)C(C#N)(C#N)[C@H](c3ccoc3)[C@H]2C1	20.6	6.5	-0.5	5.2	-0.5	x
Cc1ccc(N2C(=O)CC(SCC(=O)Nc3ccc(S(N)(=O)=O)cc3)C2=O)cc1 (centres undefined)	53.4*	5.1	-3.4	0.8	3.0	66.2*
CCc1cc2c(=O)n(Cc3ccco3)c(SCC(=O)NCC3CCCO3)nc2s1 (centres undefined)	2.8	15.6	-2.5	-1.8	6.8	x
Cc1ccc(C(=O)/C=C\C(=O)c2ccc(C)cc2)cc1	40.0*	-1.9	4.4	-0.2	x	56.7*
COc1ccccc1-c1ncn(Cc2cccc(-c3ccccc3)c2)c1-c1ccco1	9.9	6.7	x	x	x	x
COc1ccccc1Cc1c(-c2ccco2)nc2cc(C)c(Br)c(C)n12	31.8*	-3.6	x	x	x	24.5*
CCCCCCCCN1C(=O)[C@@H](CC(=O)N2CCN(C(=O)OCC)CC2)C[C@@]2(C(=O)OC)C1=C[C@H](C(C)C)O[C@@H]2C1CC1	1.2	-6.5	x	x	x	x
Cc1[nH]cnc1/C=N\NC(=O)c1cccc(S(=O)(=O)N(C)C)c1	1.7	-2.5	x	x	x	x
CSc1nc(SCC(=O)NCc2ccco2)c2c3c(sc2n1)COC(C)(C)C3	37.8*	-6.6	-4.2	-6.7	3.8	7.1
Cc1cc(C)c2sc(C)[n+](CCCS(=O)(=O)[O-])c2c1	50.7*	-4.9	4.8	10.5	-4.9	31.7*
Cc1ccc(C2CC(=O)N3CN(Cc4ccco4)CSC3=C2C#N)cc1 (centres undefined)	39.2*	6.0	1.8	-2.1	22.5	4.0
CCOC(=O)C1CCCN(C2CC(=O)N(c3ccc(NC(C)=O)cc3)C2=O)C1 (centres undefined)	36.7*	-16.3	1.8	8.1	-4.8	0.7
Cc1c(C(c2ccccc2O)c2c(C)n(C)n(-c3ccccc3)c2=O)c(=O)n(-c2ccccc2)n1C	5.9	8.8	2.8	0.3	-7.2	x
CCc1ccc(-c2csc3[n+]2CCN3C(C)=O)cc1	71.6*	8.5	14.7	6.2	-16.5	46.1*
COc1ccc(CCNC(=O)c2ccc(-c3ccc([N+](=O)[O-])cc3Cl)o2)cc1	28.4*	-5.9	-3.6	-9.1	5.5	0.7
CCC(=O)Oc1ccc2c(c1)O/C(=C\c1ccco1)C2=O	63.4*	-6.2	0.9	-2.7	-3.3	19.7
Cc1ccc(S(=O)(=O)N(C)CCCC(=O)Nc2ccc(F)cc2)cc1	1.8	-6.9	3.6	1.6	0.7	x
Cc1cccc(C)c1NC(=O)C1(C)CN(S(C)(=O)=O)CC(=O)N1C1CC1 (centres undefined)	1.3	5.2	x	x	x	x
O=[N+]([O-])c1nn(-c2ccccc2)[n+]([O-])c1N1CCN(c2ccccc2F)CC1	2.1	9.3	-1.9	0.2	7.9	x
C[C@@H]1OC(C2CCCCC2)N(C)[C@H]2C[C@H]3c4[nH]c5cccc(-c6ccccc6)c5c4CCN3C[C@@H]12 (some centres undefined)	2.1	-12.8	x	x	x	x
C=CCN([C@H](C(=O)OC)C(C)C)S(=O)(=O)CCNCc1ccccc1	-0.4	-8.2	x	x	x	x
CCC(C)(C)NC(=O)c1cc(S(=O)(=O)N2CCc3ccccc32)cn1C	26.3*	-2.3	-1.0	6.1	-2.0	3.6
Cc1ccc(NCc2ccccc2OCc2ccccc2F)cc1	2.0	-2.4	-5.3	7.2	12.0	x
COc1ccc(Oc2c(C)nc(SCC(=O)c3ccc(Cl)cc3)[nH]c2=O)cc1	-1.4	-11.1	-0.1	-5.0	-4.4	x

Screening data as filed in PubChem BioAssay.
